Consider 3 compounds from ChEMBL document CHEMBL4823251, “Structure-Based Exploration of Selectivity for ATM Inhibitors in Huntington's Disease” (J Med Chem, 2021).

In brackets after ≈: the same amount, converted by molar mass. Some results are limits rather than exact numbers.

Data set [1] is described as follows: Brain to plasma permeability coefficient, Kp in C57Bl/6 mouse at 2 mg/kg, iv administered as single dose. In kind it is ADME, organism-based. As to conditions: brain and plasma. The procedure, abridged:
(§1)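 Male C57BL/6 mice given a slow tail-vein bolus of a 0.4 mg/mL solution in 10:40:50 DMSO/PEG/H₂O, at 2 mg/kg (5 mL/kg) or 0.8 mg/kg (2 mL/kg). Plasma and brain sampled over 8 h, n = 3 per time point, and measured by LC–MS/MS. Noncompartmental analysis on mean concentrations with linear-trapezoidal AUC. Kp is the brain/plasma AUC ratio of total concentrations; Kpuu uses free concentrations, corrected by equilibrium-dialysis plasma and brain binding.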

The target of data set [2] is Serine/threonine-protein kinase ATR (Homo sapiens, UniProt Q13535). The experiment in a line: Inhibition of ATR in human HT-29 cells assessed as reduction in CHK1 phosphorylation incubated for 4 hrs. In kind it is cell-based. Put shortly: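 HT29 cells seeded at 25k/well overnight, then treated with compound titrations (0.3% DMSO) plus 10 μM gemcitabine for 4 h. Cells fixed in paraformaldehyde, permeabilized with Triton-X, and stained for phospho-Chk1 and total Chk1 using LI-COR IRDye detection. Ratio normalized to DMSO and 30 μM AZ-20 controls. IC50 is the mean of at least two experiments.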

A short description of data set [3]: Volume of distribution at steady state in C57Bl/6 mouse at 2 mg/kg, iv administered as single dose. In kind it is ADME, organism-based. The note with it: in vivo, read-out: Vdss. The procedure, abridged:
as §1

Data set [4] can be described thus: Half life in C57Bl/6 mouse at 2 mg/kg, iv administered as single dose. In kind it is ADME, organism-based. The note with it: in vivo. Put shortly: as §1
Data set [5] can be described thus: Clearance in C57Bl/6 mouse at 2 mg/kg, iv administered as single dose. In kind it is ADME, organism-based. As to conditions: in vivo. The procedure, abridged:
as §1

Data set [6] can be described thus: Effective efflux ratio of apparent permeability across basolateral to apical over apical to basolateral side in MDCK-MDR1 cells assessed as efflux ratio after 1 hr by LC-MS/MS analysis. In kind it is ADME, cell-based, Canis lupus familiaris. The note with it: dog, mdck-mdr1, 1 h. The procedure, abridged:
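MDCKII MDR1 and wild-type cells seeded at 2 × 10⁵ cells/well in Transwells, cultured 3 days. Test compounds 10 μM in HBSS with 25 mM HEPES pH 7.4, dosed apical or basolateral in duplicate, 1 h at 37 °C. Lucifer yellow monolayer check, wells above 100 nm/s rejected. LC–MS/MS read-out. ER = Papp B>A/A>B. EER = MDR1 ER over wild-type ER.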

Data set [7] deals with DNA-dependent protein kinase catalytic subunit (Homo sapiens, UniProt P78527). The experiment in a line: Inhibition of DNA-PK isolated from human HeLa nuclear extract using full length His-tagged p53 as substrate measured after 75 mins in presence of ATP by HTRF assay. In kind it is subcellular, Nucleus. The procedure, abridged: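 Buffer was 50 mM HEPES pH 7.5, 5 mM MgCl₂, 0.01% Brij35, 1 mM DTT and 1 μg/mL sheared calf thymus DNA; reaction ran 75 min at 20 °C. Stopped with d2-anti-6HIS and cryptate anti-phospho-p53 antibodies in KF/EDTA buffer. Read at 665/620 nm after 7 h.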
(In general: In TR-FRET formats the signal depends on donor and acceptor labels being close together.)

The species named for data set [8] is Homo sapiens. Put plainly: Selectivity ratio of Ki for full length recombinant GST-tagged VPS34 expressed in baculovirus expression system using PI/PS as substrate incubated for 60 mins in presence of ATP at Km concentration by luminescence assay to Ki for full length recombinant FLAG-tagged human ATM assessed as decrease in p53 S15 phosphorylation using full length myc-tagged p53 as substrate incubated for 30 mins in presence of ATP by ELISA. Put shortly: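 ADP-Glo luminescence read-out. ATM reaction: 0.75 nM enzyme, 25 nM myc-p53, 10 μM ATP, 30 min at 20 °C, p53 S15 phosphorylation by ELISA. Ki values are means of at least two experiments.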
(An ELISA detects its analyte on a solid surface through an enzyme-linked reagent.)

Data set [9] deals with T1, Phosphatidylinositol 3-kinase catalytic subunit type 3 (Homo sapiens, UniProt Q8NEB9). Put plainly: Inhibition of full length recombinant GST-tagged human VPS34 expressed in baculovirus expression system using PI/PS as substrate incubated for 60 mins in presence of ATP at Km concentration by luminescence assay.
For data set [10], the species on record is Homo sapiens. Put plainly: Selectivity ratio of Ki for DNA-PK isolated from human HeLa nuclear extract using full length His-tagged p53 as substrate measured after 75 mins in presence of ATP by HTRF assay to Ki for full length recombinant FLAG-tagged human ATM assessed as decrease in p53 S15 phosphorylation using full length myc-tagged p53 as substrate incubated for 30 mins in presence of ATP by ELISA. The procedure, abridged:
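HTRF detection of p53 S15 phosphorylation. ATM reaction: 0.75 nM enzyme, 25 nM myc-p53, 10 μM ATP, 30 min at 20 °C, anti-myc capture ELISA. Ki values are means of at least two experiments.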

Data set [11] can be described thus: Unbound brain-to-plasma concentration ratio in C57Bl/6 mouse at 2 mg/kg, iv administered as single dose. In kind it is ADME, organism-based. The note with it: brain and plasma, read-out: K(p,uu,brain). Put shortly:
as §1

Data set [12] is described as follows: Intrinsic clearance in C57Bl/6 mouse pooled liver microsomes at 1 uM measured up to 40 mins in presence of NADPH by LC-MS/MS analysis. In kind it is ADME, Microsome. As to conditions: read-out: CLH. The procedure, abridged:
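Reaction started with 1 mM NADPH. Sampled at 0, 5, 10, 20 and 40 min, quenched in acetonitrile with internal standard, and analysed by LC–MS/MS.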
On the technique in general: Microsomes from liver hold many membrane-bound enzymes, among them those of drug oxidation.

The target in data set [13] is T2, Serine-protein kinase ATM (Homo sapiens, UniProt Q13315). Put plainly: Inhibition of full length recombinant FLAG-tagged human ATM assessed as decrease in p53 S15 phosphorylation using full length myc-tagged p53 as substrate incubated for 30 mins in presence of ATP by ELISA. Put shortly:
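Buffer was 25 mM HEPES pH 7.5 with MgCl₂, MnCl₂, Brij-35, glycerol, BSA and DTT (0.1% DMSO); reaction ran 30 min at 20 °C and was stopped with 70 mM EDTA. Product captured on anti-myc-coated plates and detected with anti-p53 pS15, HRP secondary and TMB, absorbance at 450 nm.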

The nature of data set [14]: Apparent permeability across apical to basolateral side in MDCK-MDR1 cells after 1 hr by LC-MS/MS analysis. In kind it is ADME, cell-based, Canis lupus familiaris. The note with it: dog. Put shortly: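 MDCKII-MDR1 and wild-type cells seeded at 2 × 10⁵ cells/well on Transwells and cultured 3 days. Test compound at 10 μM in HBSS with 25 mM HEPES, pH 7.4, added apical or basolateral in duplicate. Lucifer yellow used as integrity check; wells above 100 nm/s rejected. Sampled after 1 h at 37 °C and quantified by LC–MS/MS. Papp taken from the apical-to-basal direction.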

A short description of data set [15]: Kinetic solubility of the compound in pH 7.4 PBS buffer incubated for 2 hrs using orbital shaker by LC-UV mass spectrometry. In kind it is physicochemical. As to conditions: read-out: Kinetic_solubility. The procedure, abridged:
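Shaken on an orbital shaker for 2 h at room temperature, then filtered. Filtrate analysed by LC-UV with MS confirmation, calibrated against 200 μM and 10 μM DMSO dilutions.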

Data set [16] deals with Serine/threonine-protein kinase mTOR (Homo sapiens, UniProt P42345). Put plainly: Binding affinity to mTOR (unknown origin).
Data set [17] is described as follows: Bioavailability in C57Bl/6 mouse at 10 mg/kg, po or 2 mg/kg, iv. The note with it: in vivo.
The target of data set [18] is T2, Serine-protein kinase ATM. Put plainly: Inhibition of ATM in human U2OS cells assessed as reduction in etoposide-stimulated KAP1 phosphorylation incubated for 60 mins by immunoreactivity assay. In kind it is cell-based. The procedure, abridged:
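U2OS cells plated overnight at 6k cells/well (37 °C, 5% CO₂), then treated with compound titrations (0.3% DMSO) plus 100 μM etoposide for 60 min. Cells fixed in cold methanol and stained for phospho-KAP1 and total KAP1 using IRDye secondaries on a LI-COR Odyssey. IC50 is the mean of at least two experiments.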

The target of data set [19] is T1, Phosphatidylinositol 3-kinase catalytic subunit type 3. Put plainly: Binding affinity to VPS34 (unknown origin).
A short description of data set [20]: Clearance in C57Bl/6 mouse at 0.8 mg/kg, iv administered as single dose. In kind it is ADME, organism-based. The note with it: in vivo. Put shortly: as §1
Data set [21] is described as follows: Brain to plasma permeability coefficient, Kp in C57Bl/6 mouse at 0.8 mg/kg, iv administered as single dose. In kind it is ADME, organism-based. The note with it: brain and plasma. Put shortly:
as §1

Data set [22] can be described thus: Volume of distribution at steady state in C57Bl/6 mouse at 0.8 mg/kg, iv administered as single dose. In kind it is ADME, organism-based. As to conditions: in vivo, read-out: Vdss. The procedure, abridged: as §1
Data set [23] in a line: Bioavailability in C57Bl/6 mouse at 10 mg/kg, po or 0.8 mg/kg, iv. As to conditions: in vivo. In kind it is ADME, organism-based. The procedure, abridged:
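An IV reference dose of 0.8 mg/kg was given. Plasma measured by LC–MS/MS, n = 3 per time point. %F calculated as dose-normalized PO AUCinf divided by dose-normalized IV AUCinf.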

Data set [24] can be described thus: Unbound brain-to-plasma concentration ratio in C57Bl/6 mouse at 0.8 mg/kg, iv administered as single dose. In kind it is ADME, organism-based. As to conditions: brain and plasma, read-out: K(p,uu,brain). The procedure, abridged: as §1
Data set [25] can be described thus: Half life in C57Bl/6 mouse at 0.8 mg/kg, iv administered as single dose. In kind it is ADME, organism-based. The note with it: in vivo. Put shortly:
as §1

Sequence of DNA-dependent protein kinase catalytic subunit (P78527 whole entry): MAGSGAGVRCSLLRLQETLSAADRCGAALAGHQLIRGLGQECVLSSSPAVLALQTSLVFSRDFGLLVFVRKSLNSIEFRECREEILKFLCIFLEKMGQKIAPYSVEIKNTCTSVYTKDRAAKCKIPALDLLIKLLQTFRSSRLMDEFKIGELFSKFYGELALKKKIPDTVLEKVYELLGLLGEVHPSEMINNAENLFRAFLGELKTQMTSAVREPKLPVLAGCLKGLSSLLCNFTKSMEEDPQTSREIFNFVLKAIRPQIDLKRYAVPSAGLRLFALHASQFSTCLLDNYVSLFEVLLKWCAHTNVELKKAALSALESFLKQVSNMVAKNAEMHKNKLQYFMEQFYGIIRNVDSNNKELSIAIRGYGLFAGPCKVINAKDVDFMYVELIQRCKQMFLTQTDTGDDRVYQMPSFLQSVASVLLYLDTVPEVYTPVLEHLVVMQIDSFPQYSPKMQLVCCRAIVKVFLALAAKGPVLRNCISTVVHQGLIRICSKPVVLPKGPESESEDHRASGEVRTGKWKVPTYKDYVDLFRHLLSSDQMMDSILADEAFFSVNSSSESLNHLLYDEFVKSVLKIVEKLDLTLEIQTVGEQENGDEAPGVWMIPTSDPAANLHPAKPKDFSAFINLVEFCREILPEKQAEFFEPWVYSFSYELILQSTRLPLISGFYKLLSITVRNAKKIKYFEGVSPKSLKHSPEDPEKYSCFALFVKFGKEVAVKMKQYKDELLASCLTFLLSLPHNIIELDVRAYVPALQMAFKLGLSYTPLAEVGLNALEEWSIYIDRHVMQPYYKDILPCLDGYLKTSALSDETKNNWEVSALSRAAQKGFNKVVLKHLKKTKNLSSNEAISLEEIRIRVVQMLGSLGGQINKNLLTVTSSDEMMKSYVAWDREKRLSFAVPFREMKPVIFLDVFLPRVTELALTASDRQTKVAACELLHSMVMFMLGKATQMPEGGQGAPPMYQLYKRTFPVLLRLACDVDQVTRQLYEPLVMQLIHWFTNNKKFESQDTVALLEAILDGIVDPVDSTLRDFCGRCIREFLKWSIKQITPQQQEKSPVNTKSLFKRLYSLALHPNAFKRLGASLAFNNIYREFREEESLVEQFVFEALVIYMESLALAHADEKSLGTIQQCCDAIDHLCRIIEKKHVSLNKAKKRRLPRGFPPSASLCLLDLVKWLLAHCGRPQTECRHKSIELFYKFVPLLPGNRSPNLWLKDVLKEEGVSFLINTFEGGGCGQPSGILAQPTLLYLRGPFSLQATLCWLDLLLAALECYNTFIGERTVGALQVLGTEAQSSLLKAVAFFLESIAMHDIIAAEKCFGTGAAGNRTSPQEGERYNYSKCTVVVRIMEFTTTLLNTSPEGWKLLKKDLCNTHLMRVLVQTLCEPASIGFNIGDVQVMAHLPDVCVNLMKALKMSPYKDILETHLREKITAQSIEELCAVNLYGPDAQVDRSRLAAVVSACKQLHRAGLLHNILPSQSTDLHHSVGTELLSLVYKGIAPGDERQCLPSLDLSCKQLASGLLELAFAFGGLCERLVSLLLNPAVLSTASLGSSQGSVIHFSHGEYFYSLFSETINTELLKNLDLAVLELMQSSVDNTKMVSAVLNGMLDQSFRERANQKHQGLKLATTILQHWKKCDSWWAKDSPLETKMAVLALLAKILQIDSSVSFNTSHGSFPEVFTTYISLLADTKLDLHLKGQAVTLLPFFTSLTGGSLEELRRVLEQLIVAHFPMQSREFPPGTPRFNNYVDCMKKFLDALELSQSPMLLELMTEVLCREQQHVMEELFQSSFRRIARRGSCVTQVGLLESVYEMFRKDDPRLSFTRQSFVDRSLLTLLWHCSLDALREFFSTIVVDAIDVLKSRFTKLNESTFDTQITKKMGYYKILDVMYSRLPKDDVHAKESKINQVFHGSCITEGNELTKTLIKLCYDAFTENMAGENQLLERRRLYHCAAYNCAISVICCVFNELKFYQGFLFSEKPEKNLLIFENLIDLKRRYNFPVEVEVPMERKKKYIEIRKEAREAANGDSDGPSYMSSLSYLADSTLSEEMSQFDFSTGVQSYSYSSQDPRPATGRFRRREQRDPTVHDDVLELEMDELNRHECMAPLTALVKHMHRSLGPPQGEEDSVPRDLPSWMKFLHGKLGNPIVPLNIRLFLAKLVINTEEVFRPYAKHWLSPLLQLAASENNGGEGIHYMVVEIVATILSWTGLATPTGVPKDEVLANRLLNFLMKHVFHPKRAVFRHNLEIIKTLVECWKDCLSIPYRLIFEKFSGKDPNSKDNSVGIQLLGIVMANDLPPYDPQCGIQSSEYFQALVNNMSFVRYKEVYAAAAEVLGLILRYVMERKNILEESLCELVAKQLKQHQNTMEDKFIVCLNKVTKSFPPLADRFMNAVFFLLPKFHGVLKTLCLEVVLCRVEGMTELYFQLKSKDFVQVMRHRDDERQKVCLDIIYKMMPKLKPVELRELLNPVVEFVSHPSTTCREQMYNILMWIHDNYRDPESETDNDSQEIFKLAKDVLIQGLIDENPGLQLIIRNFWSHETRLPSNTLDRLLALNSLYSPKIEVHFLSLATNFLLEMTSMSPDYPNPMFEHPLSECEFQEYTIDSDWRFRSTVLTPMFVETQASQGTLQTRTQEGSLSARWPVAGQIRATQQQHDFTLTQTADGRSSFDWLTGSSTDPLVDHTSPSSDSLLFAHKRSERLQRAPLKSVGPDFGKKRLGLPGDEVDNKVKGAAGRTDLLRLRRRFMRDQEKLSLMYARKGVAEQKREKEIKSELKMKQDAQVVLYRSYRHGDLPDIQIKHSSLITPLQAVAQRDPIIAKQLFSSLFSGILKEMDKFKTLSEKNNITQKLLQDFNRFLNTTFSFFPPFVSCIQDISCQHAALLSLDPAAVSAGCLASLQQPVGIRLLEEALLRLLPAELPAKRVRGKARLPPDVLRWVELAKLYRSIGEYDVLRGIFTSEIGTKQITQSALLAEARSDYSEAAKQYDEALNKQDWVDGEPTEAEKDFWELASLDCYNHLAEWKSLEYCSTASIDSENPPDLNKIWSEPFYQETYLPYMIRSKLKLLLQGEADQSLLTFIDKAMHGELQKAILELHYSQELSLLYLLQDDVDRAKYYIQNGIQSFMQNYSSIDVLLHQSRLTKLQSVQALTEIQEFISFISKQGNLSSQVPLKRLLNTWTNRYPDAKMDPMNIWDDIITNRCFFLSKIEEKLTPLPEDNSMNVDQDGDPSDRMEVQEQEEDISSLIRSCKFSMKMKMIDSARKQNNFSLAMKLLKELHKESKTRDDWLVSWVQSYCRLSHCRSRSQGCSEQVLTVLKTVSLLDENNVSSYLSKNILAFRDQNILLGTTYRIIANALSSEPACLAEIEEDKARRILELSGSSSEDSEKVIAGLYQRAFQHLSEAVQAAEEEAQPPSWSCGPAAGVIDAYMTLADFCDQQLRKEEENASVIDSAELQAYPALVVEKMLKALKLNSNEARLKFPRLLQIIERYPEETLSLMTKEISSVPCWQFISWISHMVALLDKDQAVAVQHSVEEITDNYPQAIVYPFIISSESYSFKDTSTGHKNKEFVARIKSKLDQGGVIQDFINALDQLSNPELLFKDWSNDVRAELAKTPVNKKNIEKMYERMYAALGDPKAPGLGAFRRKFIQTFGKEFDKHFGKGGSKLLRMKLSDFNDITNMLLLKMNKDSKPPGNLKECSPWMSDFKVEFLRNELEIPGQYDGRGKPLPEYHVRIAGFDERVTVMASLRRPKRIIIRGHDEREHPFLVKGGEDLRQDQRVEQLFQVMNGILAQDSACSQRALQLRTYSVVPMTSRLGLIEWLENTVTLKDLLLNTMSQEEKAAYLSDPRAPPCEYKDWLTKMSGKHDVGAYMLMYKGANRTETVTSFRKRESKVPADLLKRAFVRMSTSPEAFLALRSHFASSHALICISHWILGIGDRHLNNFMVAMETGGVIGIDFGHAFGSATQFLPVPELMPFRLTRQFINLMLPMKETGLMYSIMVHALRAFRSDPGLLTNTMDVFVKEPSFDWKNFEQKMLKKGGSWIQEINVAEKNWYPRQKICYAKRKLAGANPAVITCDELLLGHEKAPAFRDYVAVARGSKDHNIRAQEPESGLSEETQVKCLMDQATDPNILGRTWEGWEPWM
T1 sequence (Q8NEB9 whole entry): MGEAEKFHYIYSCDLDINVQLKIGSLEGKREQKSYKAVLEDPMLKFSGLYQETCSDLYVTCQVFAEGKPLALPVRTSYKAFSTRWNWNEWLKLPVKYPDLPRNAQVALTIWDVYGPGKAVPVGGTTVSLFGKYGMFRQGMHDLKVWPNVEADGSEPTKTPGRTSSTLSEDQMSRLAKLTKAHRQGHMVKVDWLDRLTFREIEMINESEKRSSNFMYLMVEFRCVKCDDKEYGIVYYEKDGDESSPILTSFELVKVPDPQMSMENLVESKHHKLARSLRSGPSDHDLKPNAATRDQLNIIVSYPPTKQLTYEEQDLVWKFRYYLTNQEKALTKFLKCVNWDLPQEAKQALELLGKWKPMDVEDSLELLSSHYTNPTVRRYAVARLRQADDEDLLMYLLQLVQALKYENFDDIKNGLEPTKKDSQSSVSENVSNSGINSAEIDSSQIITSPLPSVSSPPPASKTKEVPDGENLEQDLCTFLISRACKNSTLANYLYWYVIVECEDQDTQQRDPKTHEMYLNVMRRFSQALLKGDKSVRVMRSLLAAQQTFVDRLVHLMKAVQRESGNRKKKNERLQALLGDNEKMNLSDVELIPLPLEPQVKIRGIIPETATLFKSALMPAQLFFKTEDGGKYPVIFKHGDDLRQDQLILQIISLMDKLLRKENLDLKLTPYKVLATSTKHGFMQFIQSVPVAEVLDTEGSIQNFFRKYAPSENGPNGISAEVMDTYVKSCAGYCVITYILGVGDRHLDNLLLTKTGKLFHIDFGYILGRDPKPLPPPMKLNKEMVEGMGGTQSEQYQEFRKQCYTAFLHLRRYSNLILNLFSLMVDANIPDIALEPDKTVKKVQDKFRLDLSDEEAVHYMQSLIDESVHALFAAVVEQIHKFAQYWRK

A word on the Kp: it is tissue or fluid exposure divided by exposure in the circulation. The term IC50 denotes the point on the concentration scale where inhibition reaches its midpoint. In general, half-life refers to the time needed for the level to fall by half in the phase considered. The low end stands for rapid decline, the high end for slow decline. As usually defined, the clearance is a measure of how efficiently the substance is removed, as volume per time. Higher therefore signals a high capacity for elimination. The Ki is the equilibrium dissociation constant of an inhibitor or competing ligand from its target. Usually Papp A→B stands for how fast a substance crosses the layer from the apical side. The term Kd denotes the constant that tells how readily two partners part at equilibrium. Lower therefore signals higher affinity. In data set [1], `O=c1cc(N2CCOCC2)cc(N2C[C@H]3C[C@H]3[C@@H]2Cc2ccccc2)[nH]1` showed a Kp of 0.23. Also, the IC50 in data set [2] is over 30000 nM. In addition, the Vd in data set [3] stood at 4.7 L/kg. Besides, the half-life in data set [4] was 2.4 h. In addition, the clearance in [5] was 33.3 mL/min/kg. Moreover, in data set [6], the Ratio turned out to be 6.7. Also, the Ki in [7] is 160 nM; in data set [9], 98 nM; in [13], 2 nM. The Ratio Ki in data set [8] amounted to 49; in data set [10], 80. For the same compound, in data set [11], the Kp uu was 0.12. The CLint scaled at 1 µM in data set [12] was under 75 mL/min/kg. For the same compound, the Papp A→B at 1 h in [14] was 65.7 ×10⁻⁶ cm/s. Moreover, in data set [15], the solubility kinetic at 2 h turned out to be 59 µg/mL (≈ 168 µM). Further, in data set [16], binding was characterised by a dissociation constant (Kd) of 4600 nM.
A word on the bioavailability: it is the share of a dose that reaches the circulation, judged against a reference dose that is usually intravenous. In data set [1], `O=c1cc(N2CCOCC2)cc(N2CCCCC[C@@H]2Cc2ccccc2)[nH]1` registered a Kp of 0.41. This compound also registered a bioavailability in data set [17] of 68%. Moreover, the figures for the IC50 in data set [2] and in [18] were over 30000 nM and 230 nM, respectively. For the same compound, in data set [3], the Vd amounted to 3.4 L/kg. This compound also showed a half-life in data set [4] of 1.6 h. For the same compound, in data set [5], the clearance was 35 mL/min/kg. For the same compound, the Ratio in data set [6] is on record as 4.3. Moreover, the Ki is 180 nM in [7], 50 nM in [9] and 1 nM in data set [13]. Further, the Ratio Ki in data set [8] was determined as 50; in data set [10], 180. In addition, the Kp uu in data set [11] was 0.18. Also, the CLint scaled at 1 µM in [12] was found to be 69 mL/min/kg. Also, the Papp A→B at 1 h in data set [14] was determined as 55.6 ×10⁻⁶ cm/s. Moreover, the solubility kinetic at 2 h in data set [15] is over 58 µg/mL. The same compound had a Kd in data set [19] of 11000 nM.
In [20], `C[C@@H]1CCN(c2nc(N3CCOCC3)cc(=O)[nH]2)[C@H]1Cc1ccccc1` had a clearance of 115 mL/min/kg. This compound also yielded a Kp in data set [21] of 1. For the same compound, the IC50 turned out to be 5500 nM in data set [2] and 90 nM in data set [18]. Besides, the Vd in data set [22] was found to be 11 L/kg. Moreover, in data set [23], the bioavailability is 78%. Also, the Ki in data set [7] is 110 nM; in data set [9], 6 nM; in data set [13] it was 0.4 nM. The Ratio Ki in data set [8] is 15; in data set [10], 275. In addition, in data set [24], the Kp uu came out at 0.47. The half-life in data set [25] is 0.75 h. Further, the solubility kinetic at 2 h in [15] amounted to 33 µg/mL (≈ 93.1 µM).
